Screening data: PubChem BioAssay, The Scripps Research Institute Molecular Screening Center
Only some compounds are listed: those with a hit (about 1.5% of all), similar ones and a draw of the others.
OXTR agonist: activates the human oxytocin receptor; AID 2435; activation, % at 3 µM; CHO-OTR cells, Fluo-8 calcium fluorescence; normalized: DMSO 0%, oxytocin 100%; 320,000 compounds, 0.32% hits; P30559;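 active = activation above the mean of all tested compounds plus 3 SD, cutoff set per screening run, cut at about 20% in these data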;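 also: peak over basal fluorescence ratio from a 100 s FLIPR kinetic read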
V1R ag counter: counter-screen for oxytocin receptor agonists: human V1a receptor agonists; P37288; CHO-V1R cells, Fluo-8 calcium fluorescence, agonist mode; 0% DMSO, 100% 3 nM vasopressin; activation, % at 3 µM; 320,000 compounds, 0.25% hits;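 active = activation above the mean activation of all tested compounds plus 3 SD, per screening run, cut at about 20% in these data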;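 also: signal is peak over basal fluorescence ratio across a 100 second FLIPR read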
Target sequence (P37288 whole entry, looked up): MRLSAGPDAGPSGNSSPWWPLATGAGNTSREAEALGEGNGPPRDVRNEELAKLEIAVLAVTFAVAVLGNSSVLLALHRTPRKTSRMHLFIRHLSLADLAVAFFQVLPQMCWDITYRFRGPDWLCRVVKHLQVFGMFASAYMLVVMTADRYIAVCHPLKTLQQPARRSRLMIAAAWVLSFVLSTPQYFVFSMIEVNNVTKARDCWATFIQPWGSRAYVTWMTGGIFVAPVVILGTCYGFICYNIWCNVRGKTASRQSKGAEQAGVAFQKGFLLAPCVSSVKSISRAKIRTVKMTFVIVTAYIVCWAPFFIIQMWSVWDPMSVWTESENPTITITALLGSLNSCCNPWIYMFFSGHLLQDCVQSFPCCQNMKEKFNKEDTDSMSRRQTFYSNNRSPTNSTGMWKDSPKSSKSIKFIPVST
M4 antag: antagonists of human muscarinic M4 receptor (CHRM4) | P08173 | CHO-hM4 cells, ACh EC80, Fluo-8 calcium fluorescence | inhibition, % at 3 µM | 360,000 compounds, 0.73% hits;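 active = inhibition above its plate's cutoff, the mean inhibition of sample wells plus 3 SD, cut at about 27% in these data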;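 also: 0% = acetylcholine EC80 with DMSO and 100% = DMSO without agonist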
M4 ag: agonists of human muscarinic M4 receptor (CHRM4); P08173; CHO-K1 hM4/Gqi5, Fluo-8 calcium fluorescence; vehicle 0%, full acetylcholine response 100%; activation, % at 3 µM; 360,000 compounds, 0.14% hits; AID 624127;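 active = activation above the run mean over all test wells plus 3 SD, cut at about 32% in these data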;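 also: peak over basal fluorescence ratio per well then scaled between controls; 0% = DMSO wells and 100% = acetylcholine at EC100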
M4 PAM: potentiates acetylcholine response at human M4 receptor; P08173; AID 624126; CHO-K1 hM4/Gqi5, Fluo-8 calcium fluorescence, ACh EC20; 0% = ACh EC20, 100% = maximal ACh; activation, % at 3 µM; 360,000 compounds, 0.4% hits;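 active = activation above its plate's cutoff, the mean activation of sample wells plus 3 SD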
OXTR potentiator: human OXTR potentiation; P30559; CHO-OTR cells, Fluo-8 calcium fluorescence, potentiator mode; 0% = oxytocin EC15, 100% = EC100; activation, % at 3 µM; 320,000 compounds, 0.061% hits;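 active = activation above that plate's cutoff, the mean activation of tested compounds plus 3 SD, cut at about 6.6% in these data, passing the limit was not always enough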;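 also: 100% uses oxytocin at 75 nM as the full agonist control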
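Material: human OTR in CHO cells. Compound: 3.0 µM, one dose. Timing: compound 6 min at room temperature before oxytocin, 100 s read. Evaluation: % activation of max/min ratio relative to oxytocin controls. Replication: single well per compound, singlicate. Signal: Fluo-8 calcium dye fluorescence.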
Numbers without * were called inactive; x = no result shown; ! = not active in a repeat.

SMILES	OXTR agonist	V1R ag counter	M4 antag	M4 ag	M4 PAM	OXTR potentiator
CC(C)(C)S(=O)(=O)c1cnc(N2CCCCC2)nc1N	0	-1	5	0	-18	-12
COc1ccc(/C=N/Nc2nonc2N)cc1	-1	-1	8	1	1	-2
COc1cc(C=C(C(C)=O)C(C)=O)ccc1O	2	0	5	0	3	-5
O=C(CN(Cc1ccco1)C(=O)c1ccc(F)cc1F)Nc1ccccc1C(F)(F)F	-2	0	-10	1	23*	-3
COCCn1c(=NC(=O)/C=C/c2cccs2)sc2cc(NC(C)=O)ccc21	0	-1	-1	4	21*	-3
COc1cccc(CN(C)C(=O)c2cc(-c3ccc(F)cc3)nc3ccccc23)c1	-1	2	16	14	-9	-4
CC(=O)c1cnc(N2CCCCC2)nc1C	0	0	31*	1	16	0
CCOc1ccc2nc(SCc3ccc(C(=O)OC)o3)[nH]c2c1	-3	-1	10	0	-4	-4
CC1CCCN(c2ccc(C(=O)OCn3nnc4ccccc4c3=O)cc2[N+](=O)[O-])C1 (stereo unspecified)	0	0	4	1	0	-2
COc1ccc(CCC(C)NC2C3CC4CC(C3)CC2C4)cc1 (stereo unspecified)	x	x	66*	7	-34	x
CCOc1ccc(CN2CCN(Cc3cccn3-c3nccs3)CC2CCO)cc1 (stereo unspecified)	0	0	-3	1	-9	-2
COc1ccc(OC)c(S(=O)(=O)N2CCCC(C)C2)c1 (stereo unspecified)	-1	0	-6	0	28*	3
O=C(NCc1ccccc1)c1ccc(C2SCC(=O)N2Cc2ccccc2)cc1 (stereo unspecified)	-1	1	34*	7	-19	-11
CCC(C)Sc1cccc(-c2nc3ccc(C)cn3c2NCc2ccccc2)c1 (stereo unspecified)	-2	-2	47*	13	-8	-12
COc1ccccc1CN(C(=O)CNC(=O)c1ccco1)C(C(=O)NCC1CCCO1)c1ccccc1 (stereo unspecified)	5	4	8	24	-16	-6
CCCCn1c(N)c(N(CCOC)C(=O)c2cc3c(s2)CCC3)c(=O)[nH]c1=O	0	-1	-4	1	2	9
CCCSc1nc(C)c(CC(=O)O)c(=O)[nH]1	0	5	2	0	28*	-19
Cc1ccc2nc(SCC(=O)O)nc(C)c2c1	1	-1	-1	1	19*	3
CCOC(=O)N1CCN(C(=O)CCn2c(=S)[nH]c3ccccc3c2=O)CC1	0	0	6	-2	10	6
O=C(O)CCC(=O)Nc1sc2c(c1C(=O)Nc1cccc3ccccc13)CCCCC2	0	1	1	1	0	3
CCOC(=O)c1ccc(NC(=O)C2CCCN(S(=O)(=O)c3ccc(F)cc3)C2)cc1 (stereo unspecified)	7	5	37*	22	-31	-10
Cc1ccc(NC(=O)[C@H](C)NC(=O)C2CCN(C(=O)[C@@H](NC(=O)OC(C)(C)C)C(C)C)CC2)cc1	-2	-1	-1	-1	17*	-7
COc1ccc2c(c1)Cc1sc(NC(=O)c3ccccc3)nc1-2	-2	2	-8	5	18*	-8
CCCOC(=O)c1ccc(NC(=O)CSC2=Nc3ccccc3C3CC=NN23)cc1 (stereo unspecified)	2	-1	14	1	38*	-7
CCOc1ccc(S(=O)(=O)NC(Cc2cnc[nH]2)C(=O)O)cc1 (stereo unspecified)	1	0	-6	3	21*	4
SMILES	OXTR agonist	V1R ag counter	M4 antag	M4 ag	M4 PAM	OXTR potentiator
COCCCOc1ccnc(CS(=O)c2nc3ccccc3[nH]2)c1C (stereo unspecified)	-1	2	-33	4	-1	-5
CCN(CC)CCC(=O)N1c2ccccc2Sc2ccc(Cl)cc21	0	0	98*	1	-18	2
O=c1cnnc(SCCc2ccccc2)[nH]1	1	0	-3	-1	-2	-6
O=C(CNC(=O)N1CC(=O)Nc2ccccc21)NCCc1cccc(F)c1	-1	0	-8	1	19*	-16
C[C@H](NC(=O)c1nc[nH]c1C(=O)N[C@@H](CCCCN)C(=O)OC(C)(C)C)C(=O)OCc1ccccc1	0	0	5	1	4	-4
O=C1Cc2cc(S(=O)(=O)Nc3ccc(N4CCOCC4)cc3)ccc2N1	2	1	8	0	7	-8
O=C(c1ccc2c(=O)n3c(nc2c1)CCCCC3)N1CCN(C(c2ccccc2)c2ccccc2)CC1	-1	1	64*	1	-15	-7
CCOC(=O)[C@]12CCCC=C1N(Cc1ccccc1)C(=O)[C@H](CC(=O)N1CCC(c3ccccc3)CC1)C2	x	x	-10	3	6	x
Clc1ccc(-c2nc3c4ccccc4ccn3c2Cc2ccsc2)cc1	x	x	0	-1	-4	x
COc1ccccc1NS(=O)(=O)c1cccc(NC(=O)Nc2ccc(Cl)cc2)c1	9	10	46*	19	-16	-19
CCCCOc1ccc(C(=O)O)cc1	1	0	8	1	8	-2
COc1ccc(C(=O)NC(=S)NNC(=O)c2ccc(C)cc2)cc1	82*	108*	15	118*	-48	-23
c1ccc(CNc2ncnc3ccccc23)cc1	15	8	38*!	34*!	-13	-10
CNc1cc(-c2cc(OC)ccc2OC)ncn1	x	x	73*	-1	-12	x
Cc1ccc(F)cc1NC(=O)CCc1c(C)[nH]c(=O)c(C#N)c1C	1	0	11	0	0	-6
CC(OC(=O)c1cccc(O)c1)C(=O)N(C)Cc1ccccc1 (stereo unspecified)	0	1	5	1	2	-5
S=C(Nc1ccc(Cl)cc1)NC1CC2CCC(C1)N2Cc1ccccc1 (stereo unspecified)	21*	14	6	17	-10	-12
COc1ccc(C(c2nnnn2-c2ccc3c(c2)OCCO3)N2CCN(C/C=C/c3ccccc3)CC2)cc1 (stereo unspecified)	x	x	35*	3	-16	x
S=C(NCc1ccccc1)NCc1ccccn1	0	1	5	1	14	-3
